This note sets out measurements from ChEMBL document CHEMBL1177648, “Synthesis and anti breast cancer activity of biphenyl based chalcones” (Bioorg Med Chem, 2010).

One assay concerns MCF7. Description: Cytotoxicity against human MCF7 cells after 24 hrs by MTT assay. The format is functional, cell-based. In short, it runs like this:
(§1)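 Cells seeded at 1 × 10⁴/well in DMEM with 10% FBS and held 24 h at 37 °C in CO₂. Compounds diluted in culture medium and incubated 24 h. Medium removed, MTT (5 mg/ml) added for 4 h, formazan dissolved in DMSO, absorbance read at 540 nm. Viability given as percent of untreated cells.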

The next assay concerns HeLa. Description: Cytotoxicity against human HeLa cells after 24 hrs by MTT assay. Format: functional, cell-based. The procedure, abridged: as §1
(In general: Tetrazolium assays rely on reduction of a dye to a coloured formazan, in cell work by metabolically active cells.)

The subject of the next assay is MDA-MB-231. The assay is described as follows: Cytotoxicity against human MDA-MB-231 cells after 24 hrs by MTT assay. The format is functional, cell-based. In short, it runs like this: as §1
Another assay deals with HEK293. Description: Cytotoxicity against HEK293 cells after 24 hrs by MTT assay. The format is cell-based, Homo sapiens. In short, it runs like this:
as §1

Where [1] appears, read: Homo sapiens, MCF7, 24 h, read-out: IC50.
Setting [2] is: Homo sapiens, HeLa, 24 h, read-out: IC50.
[3] abbreviates: Homo sapiens, MDA-MB-231, 24 h, read-out: IC50.
Setting [4] is: Homo sapiens, HEK293, 24 h, read-out: IC50.

With `CC/C(=C(\c1ccccc1)c1ccc(OCCN(C)C)cc1)c1ccccc1` [TAMOXIFEN], the IC50 came out at 8.9 µM with MCF7 (setting [1]), 12.5 µM in the assay with HeLa (setting [2]), 10 µM in the assay on MDA-MB-231 (setting [3]) and 10 µM with HEK293 (setting [4]).
Turning to `COc1ccc(/C=C/C(=O)c2c(C)cc(O)c(C(=O)/C=C/c3ccc(OC)cc3)c2-c2ccccc2)cc1`, the IC50 result with MCF7 (mcf7), in the assay with HeLa (hela), in the assay on MDA-MB-231 (mda-mb-231) and in the assay with HEK293 (hek293) was “Not Active” throughout.
Regarding `Cc1cc(O)c(C(=O)/C=C/c2ccc(Br)cc2)c(-c2ccccc2)c1C(=O)/C=C/c1ccc(Br)cc1`, the IC50 was 10 µM in the assay on MCF7 (setting [1]), 33.5 µM in the assay with HeLa (setting [2]), 10 µM in the assay on MDA-MB-231 (setting [3]) and 10 µM in the assay on HEK293 (setting [4]).
For the molecule `Cc1cc(O)c(C(=O)/C=C/c2ccc(F)cc2)c(-c2ccc(Br)cc2)c1C(=O)/C=C/c1ccc(F)cc1`, the IC50 in the assay with MCF7 (setting [1]) is 20 µM; with HeLa (hela), “Not Active”; in the assay with MDA-MB-231 (setting [3]), 22.3 µM; in the assay on HEK293 (setting [4]) it was 20 µM.
Take `COc1ccc(/C=C/C(=O)c2c(C)cc(O)c(C(=O)/C=C/c3ccc(OC)c(OC)c3)c2-c2ccccc2)cc1OC`: the concentration for half-maximal inhibition (IC50) entry with MCF7 (mcf7), in the assay with HeLa (hela), in the assay with MDA-MB-231 (mda-mb-231) and in the assay on HEK293 (hek293) was “Not Active” in each case.
Turning to `Cc1cc(O)c(C(=O)/C=C/c2ccc3ccccc3c2)c(-c2ccc(Cl)cc2)c1C(=O)/C=C/c1ccc2ccccc2c1`, the IC50 entry in the assay with MCF7 (mcf7), in the assay on HeLa (hela), in the assay with MDA-MB-231 (mda-mb-231) and with HEK293 (hek293) was “Not Active” throughout.
Take `Cc1cc(O)c(C(=O)/C=C/c2ccc(Br)cc2)c(-c2ccc(OCc3ccccc3)cc2)c1C(=O)/C=C/c1ccc(Br)cc1`: the half-maximal inhibitory concentration (IC50) was 30 µM in the assay on MCF7 (setting [1]), “Not Active” with HeLa (hela), 30 µM with MDA-MB-231 (setting [3]) and 20 µM in the assay with HEK293 (setting [4]).
Regarding `Cc1cc(O)c(C(=O)/C=C/c2ccc(Cl)cc2)c(-c2ccc(Br)cc2)c1C(=O)/C=C/c1ccc(Cl)cc1`, the half-maximal inhibitory concentration (IC50) with MCF7 (setting [1]) was found to be 20 µM; in the assay with HeLa (setting [2]) it was 32 µM; with MDA-MB-231 (setting [3]) it was 15 µM; in the assay with HEK293 (setting [4]), 25 µM.
The like results for `COc1ccc(/C=C/C(=O)c2c(C)cc(O)c(C(=O)/C=C/c3ccc(OC)cc3)c2-c2ccc(OCc3ccccc3)cc2)cc1` were, in that order, 30 µM, 28 µM, 12 µM and 28 µM.
With `COc1ccc(/C=C/C(=O)c2c(C)cc(O)c(C(=O)/C=C/c3ccc(OC)cc3)c2-c2ccc(Br)cc2)cc1`, the IC50 result in the assay with MCF7 (mcf7), with HeLa (hela), in the assay with MDA-MB-231 (mda-mb-231) and in the assay on HEK293 (hek293) was “Not Active” throughout.
On to `Cc1cc(O)c(C(=O)/C=C/c2ccccc2Cl)c(-c2ccc(Cl)cc2)c1C(=O)/C=C/c1ccccc1Cl`, for which the IC50 with MCF7 (setting [1]) is 30 µM; in the assay with HeLa (hela), “Not Active”; in the assay with MDA-MB-231 (setting [3]), 29 µM; in the assay on HEK293 (setting [4]), 30 µM.
As to `Cc1cc(O)c(C(=O)/C=C/c2ccc(F)cc2)c(-c2ccccc2)c1C(=O)/C=C/c1ccc(F)cc1`, the IC50 was 20 µM in the assay with MCF7 (setting [1]), 30 µM in the assay with HeLa (setting [2]), 20 µM in the assay on MDA-MB-231 (setting [3]) and “Not Active” in the assay on HEK293 (hek293).
As for `Cc1cc(O)c(C(=O)/C=C/c2cccc3ccccc23)c(-c2ccc(Cl)cc2)c1C(=O)/C=C/c1cccc2ccccc12`, the IC50 is 30 µM with MCF7 (setting [1]), “Not Active” in the assay on HeLa (hela), 30 µM in the assay with MDA-MB-231 (setting [3]) and 30 µM with HEK293 (setting [4]).
Regarding `Cc1cc(O)c(C(=O)/C=C/c2ccc(OCc3ccccc3)cc2)c(-c2ccc(Br)cc2)c1C(=O)/C=C/c1ccc(OCc2ccccc2)cc1`, the IC50 in the assay on MCF7 (setting [1]) was 20 µM; in the assay on HeLa (hela), “Not Active”; in the assay on MDA-MB-231 (setting [3]), 20 µM; with HEK293 (setting [4]), 25 µM.
As for `Cc1cc(O)c(C(=O)/C=C/c2ccccc2)c(-c2ccccc2)c1C(=O)/C=C/c1ccccc1`, the concentration for half-maximal inhibition (IC50) was 10 µM in the assay with MCF7 (setting [1]), “Not Active” in the assay with HeLa (hela), 8.5 µM in the assay on MDA-MB-231 (setting [3]) and “Not Active” in the assay with HEK293 (hek293).
For the molecule `Cc1cc(O)c(C(=O)/C=C/c2ccc(Br)cc2)c(-c2ccc(Br)cc2)c1C(=O)/C=C/c1ccc(Br)cc1`, the IC50 in the assay on MCF7 (setting [1]) stood at 15 µM; in the assay with HeLa (setting [2]), 30 µM; with MDA-MB-231 (setting [3]), 18 µM; in the assay on HEK293 (setting [4]), 30 µM.
For the molecule `Cc1cc(O)c(C(=O)/C=C/c2ccc(F)cc2)c(-c2ccc(OCc3ccccc3)cc2)c1C(=O)/C=C/c1ccc(F)cc1`, the IC50 was 28 µM with MCF7 (setting [1]), 25 µM with HeLa (setting [2]), 15 µM in the assay on MDA-MB-231 (setting [3]) and 30 µM in the assay with HEK293 (setting [4]).
On to `Cc1cc(O)c(C(=O)/C=C/c2cccc3ccccc23)c(-c2ccccc2)c1C(=O)/C=C/c1cccc2ccccc12`, for which the half-maximal inhibitory concentration (IC50) is 30 µM in the assay on MCF7 (setting [1]), “Not Active” in the assay on HeLa (hela), “Not Active” in the assay on MDA-MB-231 (mda-mb-231) and “Not Active” with HEK293 (hek293).
Turning to `Cc1cc(O)c(C(=O)/C=C/c2ccccc2)c(-c2ccc(Br)cc2)c1C(=O)/C=C/c1ccccc1`, the IC50 in the assay on MCF7 (setting [1]) was 10 µM; in the assay with HeLa (setting [2]), 30 µM; with MDA-MB-231 (setting [3]), 8 µM; in the assay on HEK293 (setting [4]) it was 30 µM.
For `Cc1cc(O)c(C(=O)/C=C/c2ccc(Cl)cc2)c(-c2ccc(OCc3ccccc3)cc2)c1C(=O)/C=C/c1ccc(Cl)cc1`, the 50% inhibitory concentration (IC50) entry in the assay with MCF7 (mcf7) is “Not Active”; with HeLa (hela), “Not Active”; in the assay on MDA-MB-231 (setting [3]), 30 µM; in the assay with HEK293 (hek293), “Not Active”.
For the molecule `Cc1cc(O)c(C(=O)/C=C/c2ccccc2Cl)c(-c2ccccc2)c1C(=O)/C=C/c1ccccc1Cl`, the IC50 result in the assay on MCF7 (mcf7), in the assay on HeLa (hela), with MDA-MB-231 (mda-mb-231) and in the assay on HEK293 (hek293) was “Not Active” throughout.
Regarding `Cc1cc(O)c(C(=O)/C=C/c2ccc(Cl)cc2)c(-c2ccc(Cl)cc2)c1C(=O)/C=C/c1ccc(Cl)cc1`, the IC50 in the assay on MCF7 (setting [1]) was 28 µM; in the assay on HeLa (hela) it was “Not Active”; in the assay on MDA-MB-231 (setting [3]) it was 30 µM; in the assay on HEK293 (hek293), “Not Active”.
In the case of `Cc1cc(O)c(C(=O)/C=C/c2ccc3ccccc3c2)c(-c2ccccc2)c1C(=O)/C=C/c1ccc2ccccc2c1`, the half-maximal inhibitory concentration (IC50) is 31.5 µM in the assay with MCF7 (setting [1]), “Not Active” in the assay with HeLa (hela), 30 µM with MDA-MB-231 (setting [3]) and “Not Active” in the assay on HEK293 (hek293).
For the molecule `Cc1cc(O)c(C(=O)/C=C/c2ccc(OCc3ccccc3)cc2)c(-c2ccccc2)c1C(=O)/C=C/c1ccc(OCc2ccccc2)cc1`, the IC50 with MCF7 (setting [1]) came out at 10 µM; in the assay with HeLa (setting [2]) it was 20 µM; with MDA-MB-231 (setting [3]) it was 10 µM; in the assay on HEK293 (setting [4]), 30 µM.
With `Cc1cc(O)c(C(=O)/C=C/c2ccc(OCc3ccccc3)cc2)c(-c2ccc(OCc3ccccc3)cc2)c1C(=O)/C=C/c1ccc(OCc2ccccc2)cc1`, the IC50 was 26 µM with MCF7 (setting [1]), “Not Active” in the assay on HeLa (hela), 20 µM in the assay with MDA-MB-231 (setting [3]) and 30 µM in the assay with HEK293 (setting [4]).
Take `Cc1cc(O)c(C(=O)/C=C/c2ccccc2)c(-c2ccc(OCc3ccccc3)cc2)c1C(=O)/C=C/c1ccccc1`: the 50% inhibitory concentration (IC50) entry with MCF7 (mcf7), with HeLa (hela), in the assay with MDA-MB-231 (mda-mb-231) and with HEK293 (hek293) was “Not Active” throughout.
`COc1ccc(/C=C/C(=O)c2c(C)cc(O)c(C(=O)/C=C/c3ccc(OC)c(OC)c3)c2-c2ccc(OCc3ccccc3)cc2)cc1OC`: the half-inhibitory concentration (IC50) in the assay on MCF7 (setting [1]) is 30 µM; in the assay with HeLa (hela), “Not Active”; in the assay on MDA-MB-231 (setting [3]), 22 µM; in the assay on HEK293 (setting [4]), 30 µM.
In the case of `Cc1cc(O)c(C(=O)/C=C/c2ccc(Cl)cc2)c(-c2ccccc2)c1C(=O)/C=C/c1ccc(Cl)cc1`, the IC50 in the assay on MCF7 (setting [1]) turned out to be 10 µM; in the assay with HeLa (setting [2]), 30 µM; in the assay with MDA-MB-231 (setting [3]) it was 7.9 µM; in the assay with HEK293 (setting [4]) it was 10 µM.

In general, IC50 refers to the point on the concentration scale where inhibition reaches its midpoint.
